From ChEMBL document CHEMBL1649382, “Synthesis and in vitro anticancer evaluation of some novel hexahydroquinoline derivatives having a benzenesulfonamide moiety” (Eur J Med Chem, 2011)
Converted amounts (≈) assume the structure as drawn.

Tests used:
[1] = Cytotoxicity against mouse EAC assessed as non-viable cells at 100 ug/ml after 2 hrs by trypan blue exclusion test; format: functional, Ehrlich
Summary of the method: (§1)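 Mouse EAC cells came from ascitic fluid by needle aspiration, at 2.5×10^6 per mL in RPMI-1640. Each tube held 0.8 mL medium (glutamine, fetal calf serum, streptomycin, penicillin), 0.1 mL compound dissolved in DMSO (stock 10–100 µg per mL) and 0.1 mL of cells, at 37 °C for 2 h. Trypan blue staining gave the percentage of non-viable cells, as the mean of three experiments ± SD.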

[2] = Cytotoxicity against mouse EAC assessed as non-viable cells at 50 ug/ml after 2 hrs by trypan blue exclusion test; format: functional, Ehrlich; summary of the method: as §1
[3] = Cytotoxicity against mouse EAC assessed as non-viable cells at 25 ug/ml after 2 hrs by trypan blue exclusion test; format: functional, Ehrlich; summary of the method: as §1
[4] = Cytotoxicity against mouse EAC assessed as non-viable cells at 10 ug/ml after 2 hrs by trypan blue exclusion test; format: functional, Ehrlich; summary of the method: as §1
[5] = Cytotoxicity against mouse EAC assessed as non-viable cells after 2 hrs by trypan blue exclusion test; format: functional, cell-based; settings: Ehrlich
Summary of the method: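 EAC cells were aspirated from the ascitic fluid of preinoculated mice and suspended in RPMI-1640 at 2.5×10^6 per mL. Each tube held 0.8 mL supplemented medium, 0.1 mL of a DMSO solution (100, 50, 25 or 10 µg per mL DMSO) and 0.1 mL of cells, incubated 2 h at 37 °C. Non-viable cells were counted by trypan blue. The survival-versus-concentration curve gave IC50, the concentration causing 50% mortality.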

CC(Cl)CC(=O)NC1=C(C#N)C(c2ccc(Cl)cc2Cl)C2=C(CCCC2=O)N1c1ccc(S(N)(=O)=O)cc1 (stereo not given)
Activity [1]: 60% | Activity [2]: 55% | Activity [3]: 50% | Activity [4]: 20% | IC50 [5]: 25 µg/mL (≈ 42.1 µM)

N#CC1=C(NC(=O)C2CC2)N(c2ccc(S(N)(=O)=O)cc2)C2=C(C(=O)CCC2)C1c1ccc(Cl)cc1Cl (stereo not given)
Activity [1]: 60% | Activity [2]: 40% | Activity [3]: 40% | Activity [4]: 20% | IC50 [5]: 75 µg/mL (≈ 135 µM)

N#CC1=C(NC(=O)c2ccccc2)N(c2ccc(S(N)(=O)=O)cc2)C2=C(C(=O)CCC2)C1c1ccc(Cl)cc1Cl (stereo not given)
Activity [1]: 75% | Activity [2]: 70% | Activity [3]: 60% | Activity [4]: 50% | IC50 [5]: 10 µg/mL (≈ 16.8 µM)

Cc1ccc(C(=O)NC2=C(C#N)C(c3ccc(Cl)cc3Cl)C3=C(CCCC3=O)N2c2ccc(S(N)(=O)=O)cc2)cc1 (stereo not given)
Activity [1]: 40% | Activity [2]: 40% | Activity [3]: 30% | Activity [4]: 20% | IC50 [5]: > 100 µg/mL

N#CC1=C(NC(=O)/C=C/c2ccccc2)N(c2ccc(S(N)(=O)=O)cc2)C2=C(C(=O)CCC2)C1c1ccc(Cl)cc1Cl (stereo not given)
Activity [1]: 45% | Activity [2]: 40% | Activity [3]: 30% | Activity [4]: 30% | IC50 [5]: > 100 µg/mL

N#CC1=C(NC(=O)c2ccc([N+](=O)[O-])cc2)N(c2ccc(S(N)(=O)=O)cc2)C2=C(C(=O)CCC2)C1c1ccc(Cl)cc1Cl (stereo not given)
Activity [1]: 70% | Activity [2]: 50% | Activity [3]: 40% | Activity [4]: 40% | IC50 [5]: 50 µg/mL (≈ 78.3 µM)

COc1cc(C(=O)NC2=C(C#N)C(c3ccc(Cl)cc3Cl)C3=C(CCCC3=O)N2c2ccc(S(N)(=O)=O)cc2)cc(OC)c1OC (stereo not given)
Activity [1]: 95% | Activity [2]: 95% | Activity [3]: 20% | Activity [4]: 0% | IC50 [5]: 60 µg/mL (≈ 87.8 µM)

CC(Cl)Cc1nc2c(c(=O)[nH]1)C(c1ccc(Cl)cc1Cl)C1=C(CCCC1=O)N2c1ccc(S(N)(=O)=O)cc1 (stereo not given)
Activity [1]: 60% | Activity [2]: 40% | Activity [3]: 40% | Activity [4]: 30% | IC50 [5]: > 100 µg/mL

NS(=O)(=O)c1ccc(N2C3=C(C(=O)CCC3)C(c3ccc(Cl)cc3Cl)c3c2nc(C2CC2)[nH]c3=O)cc1 (stereo not given)
Activity [1]: 60% | Activity [2]: 52% | Activity [3]: 44% | Activity [4]: 27% | IC50 [5]: 56 µg/mL (≈ 100 µM)

NS(=O)(=O)c1ccc(N2C3=C(C(=O)CCC3)C(c3ccc(Cl)cc3Cl)c3c2nc(-c2ccccc2)[nH]c3=O)cc1 (stereo not given)
Activity [1]: 60% | Activity [2]: 10% | Activity [3]: 0% | Activity [4]: 0% | IC50 [5]: > 100 µg/mL

Cc1ccc(-c2nc3c(c(=O)[nH]2)C(c2ccc(Cl)cc2Cl)C2=C(CCCC2=O)N3c2ccc(S(N)(=O)=O)cc2)cc1 (stereo not given)
Activity [1]: 60% | Activity [2]: 55% | Activity [3]: 55% | Activity [4]: 30% | IC50 [5]: 28 µg/mL (≈ 46.1 µM)

NS(=O)(=O)c1ccc(N2C3=C(C(=O)CCC3)C(c3ccc(Cl)cc3Cl)c3c2nc(-c2ccc(Br)cc2)[nH]c3=O)cc1 (stereo not given)
Activity [1]: 100% | Activity [2]: 60% | Activity [3]: 50% | Activity [4]: 20% | IC50 [5]: 25 µg/mL (≈ 37.2 µM)

NS(=O)(=O)c1ccc(N2C3=C(C(=O)CCC3)C(c3ccc(Cl)cc3Cl)c3c2nc(CCl)[nH]c3=O)cc1 (stereo not given)
Activity [1]: 40% | Activity [2]: 35% | Activity [3]: 30% | Activity [4]: 30% | IC50 [5]: > 100 µg/mL

NC(=O)C1=C(N)N(c2ccc(S(N)(=O)=O)cc2)C2=C(C(=O)CCC2)C1c1ccc(Cl)cc1Cl (stereo not given)
Activity [1]: 45% | Activity [2]: 40% | Activity [3]: 30% | Activity [4]: 30% | IC50 [5]: > 100 µg/mL

NC1=C(C(=O)O)C(c2ccc(Cl)cc2Cl)C2=C(CCCC2=O)N1c1ccc(S(N)(=O)=O)cc1 (stereo not given)
Activity [1]: 60% | Activity [2]: 10% | Activity [3]: 0% | Activity [4]: 0% | IC50 [5]: > 100 µg/mL

CN(C)c1ccc(/C=N/C2=C(C#N)C(c3ccc(Cl)cc3Cl)C3=C(CCCC3=O)N2c2ccc(S(N)(=O)=O)cc2)cc1 (stereo not given)
Activity [1]: 40% | Activity [2]: 30% | Activity [3]: 30% | Activity [4]: 10% | IC50 [5]: > 100 µg/mL

CN(C)c1ccc(/C=C/C=N/C2=C(C#N)C(c3ccc(Cl)cc3Cl)C3=C(CCCC3=O)N2c2ccc(S(N)(=O)=O)cc2)cc1 (stereo not given)
Activity [1]: 20% | Activity [2]: 20% | Activity [3]: 20% | Activity [4]: 10% | IC50 [5]: > 100 µg/mL

N#CC1=C(/N=C/c2ccc([N+](=O)[O-])cc2[N+](=O)[O-])N(c2ccc(S(N)(=O)=O)cc2)C2=C(C(=O)CCC2)C1c1ccc(Cl)cc1Cl (stereo not given)
Activity [1]: 20% | Activity [2]: 20% | Activity [3]: 20% | Activity [4]: 10% | IC50 [5]: > 100 µg/mL

CC(=O)CC(=O)NC1=C(C#N)C(c2ccc(Cl)cc2Cl)C2=C(CCCC2=O)N1c1ccc(S(N)(=O)=O)cc1 (stereo not given)
Activity [1]: 80% | Activity [2]: 60% | Activity [3]: 44% | Activity [4]: 40% | IC50 [5]: 64 µg/mL (≈ 112 µM)

Cc1nc2c(c(=S)[nH]1)C(c1ccc(Cl)cc1Cl)C1=C(CCCC1=O)N2c1ccc(S(N)(=O)=O)cc1 (stereo not given)
Activity [1]: 60% | Activity [2]: 40% | Activity [3]: 40% | Activity [4]: 30% | IC50 [5]: > 100 µg/mL

CCO/C=N/C1=C(C#N)C(c2ccc(Cl)cc2Cl)C2=C(CCCC2=O)N1c1ccc(S(N)(=O)=O)cc1 (stereo not given)
Activity [1]: 40% | Activity [2]: 35% | Activity [3]: 30% | Activity [4]: 30% | IC50 [5]: > 100 µg/mL

N#CC1=C(N)N(c2ccc(S(N)(=O)=O)cc2)C2=C(C(=O)CCC2)C1c1ccc(Cl)cc1Cl (stereo not given)
Activity [1]: 95% | Activity [2]: 65% | Activity [3]: 50% | Activity [4]: 40% | IC50 [5]: 25 µg/mL (≈ 51.1 µM)

COc1cccc2c1C(=O)c1c(O)c3c(c(O)c1C2=O)C[C@@](O)(C(=O)CO)C[C@@H]3O[C@H]1C[C@H](N)[C@H](O)[C@H](C)O1 [DOXORUBICIN]
Activity [1]: 100% | Activity [2]: 68% | Activity [3]: 32% | Activity [4]: 19% | IC50 [5]: 38 µg/mL (≈ 69.9 µM)
